In ChEMBL document CHEMBL1139669, “8-Fluoroimidazo[1,2-a]pyridine: synthesis, physicochemical properties and evaluation as a bioisosteric replacement for imidazo[1,2-a]pyrimidine in an allosteric modulator ligand of the GABA A receptor” (Bioorg Med Chem Lett, 2006):

What was measured:
[1] = molecular target: T1, GABA-A receptor; alpha-1/beta-3/gamma-2 (Homo sapiens, UniProt P14867+P18507+P28472); assay: Displacement of [3H]Ro 15-1788 from human GABA-Aalpha1 receptor plus beta-3-gamma-2 expressed in mouse L(tk-) cells; format: cell-based
T1 sequence (P14867 whole entry): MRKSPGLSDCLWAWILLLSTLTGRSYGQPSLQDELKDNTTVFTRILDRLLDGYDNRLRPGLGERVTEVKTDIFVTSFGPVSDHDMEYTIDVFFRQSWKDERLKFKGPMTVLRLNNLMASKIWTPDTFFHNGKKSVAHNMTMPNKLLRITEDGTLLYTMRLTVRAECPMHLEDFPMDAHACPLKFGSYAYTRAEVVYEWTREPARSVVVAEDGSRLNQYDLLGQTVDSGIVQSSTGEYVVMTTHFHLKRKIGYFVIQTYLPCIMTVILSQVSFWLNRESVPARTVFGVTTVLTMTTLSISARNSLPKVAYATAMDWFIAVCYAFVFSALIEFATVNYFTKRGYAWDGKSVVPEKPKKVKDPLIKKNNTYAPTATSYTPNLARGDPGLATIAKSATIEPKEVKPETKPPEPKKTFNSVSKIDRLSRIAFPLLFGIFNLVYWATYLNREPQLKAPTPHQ
T1 sequence (P18507 whole entry): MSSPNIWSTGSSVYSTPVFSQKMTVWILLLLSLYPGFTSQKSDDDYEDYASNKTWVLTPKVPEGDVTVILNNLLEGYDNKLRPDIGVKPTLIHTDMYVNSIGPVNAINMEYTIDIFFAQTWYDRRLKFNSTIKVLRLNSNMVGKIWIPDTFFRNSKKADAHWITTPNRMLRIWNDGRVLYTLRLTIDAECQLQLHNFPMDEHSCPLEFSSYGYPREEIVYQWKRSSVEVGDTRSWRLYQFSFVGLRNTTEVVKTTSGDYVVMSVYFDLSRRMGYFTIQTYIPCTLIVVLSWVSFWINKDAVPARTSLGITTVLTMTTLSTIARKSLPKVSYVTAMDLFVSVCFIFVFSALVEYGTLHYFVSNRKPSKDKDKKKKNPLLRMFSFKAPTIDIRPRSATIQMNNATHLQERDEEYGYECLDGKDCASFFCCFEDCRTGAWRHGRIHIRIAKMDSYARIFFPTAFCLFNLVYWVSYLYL
T1 sequence (P28472 whole entry): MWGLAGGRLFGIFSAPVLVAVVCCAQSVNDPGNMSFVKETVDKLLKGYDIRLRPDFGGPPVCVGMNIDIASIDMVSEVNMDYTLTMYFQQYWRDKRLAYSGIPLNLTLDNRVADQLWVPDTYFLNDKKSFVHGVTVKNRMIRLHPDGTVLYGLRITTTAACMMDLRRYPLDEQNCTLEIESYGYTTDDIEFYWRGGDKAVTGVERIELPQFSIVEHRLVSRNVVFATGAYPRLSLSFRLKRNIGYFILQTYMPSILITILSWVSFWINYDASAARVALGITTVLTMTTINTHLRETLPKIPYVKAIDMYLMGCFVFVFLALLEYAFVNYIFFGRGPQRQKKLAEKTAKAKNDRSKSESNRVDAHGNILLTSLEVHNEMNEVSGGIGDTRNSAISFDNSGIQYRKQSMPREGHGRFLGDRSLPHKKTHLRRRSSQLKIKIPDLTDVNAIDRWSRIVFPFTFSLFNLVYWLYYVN
In short: (§1)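 Competition binding against [³H]Ro15-1788 used at twice its Kd, with human GABA-A αxβ3γ2 receptors (α1 or α3) stably expressed in mouse LTK fibroblasts. Ki was calculated by Cheng-Prusoff from the inhibition curves. Values are means of three determinations.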

[2] = molecular target: T2, GABA-A receptor; alpha-1/beta-3/gamma-2 (Homo sapiens) (UniProt P14867+P18507+P28472); assay: Efficacy against GABA-Aalpha1 receptor plus beta3gamma2 expressed in mouse L(tk-) cells relative to chlorodiazepoxide by chlorine flux assay; format: functional, cell-based
In short: (§2)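 Human GABA-A αxβ3γ2 receptors (α1 or α3) stably expressed in mouse LTK fibroblasts. ³⁶Cl⁻ flux assay with drug at 1000× Ki and GABA at EC20. Efficacy expressed relative to the maximal response of the full agonist chlordiazepoxide. Means of at least 7 determinations.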

[3] = molecular target: GABA-A receptor; alpha-3/beta-3/gamma-2 (Homo sapiens) (UniProt P18507+P28472+P34903); assay: Efficacy against GABA-Aalpha3 receptor plus beta-3-gamma-2 expressed in mouse L(tk-) cells relative to chlorodiazepoxide by chlorine flux assay; format: functional, cell-based; in short: as §2
[4] = molecular target: T3, GABA-A receptor; alpha-3/beta-3/gamma-2 (Homo sapiens, UniProt P18507+P28472+P34903); assay: Displacement of [3H]Ro 15-1788 from human GABA-Aalpha3 receptor plus beta-3-gamma-2 expressed in mouse L(tk-) cells; format: cell-based; in short: as §1
T3 sequence (P18507 whole entry): T1 sequence (P18507 whole entry)
T3 sequence (P28472 whole entry): T1 sequence (P28472 whole entry)
T3 sequence (P34903 whole entry): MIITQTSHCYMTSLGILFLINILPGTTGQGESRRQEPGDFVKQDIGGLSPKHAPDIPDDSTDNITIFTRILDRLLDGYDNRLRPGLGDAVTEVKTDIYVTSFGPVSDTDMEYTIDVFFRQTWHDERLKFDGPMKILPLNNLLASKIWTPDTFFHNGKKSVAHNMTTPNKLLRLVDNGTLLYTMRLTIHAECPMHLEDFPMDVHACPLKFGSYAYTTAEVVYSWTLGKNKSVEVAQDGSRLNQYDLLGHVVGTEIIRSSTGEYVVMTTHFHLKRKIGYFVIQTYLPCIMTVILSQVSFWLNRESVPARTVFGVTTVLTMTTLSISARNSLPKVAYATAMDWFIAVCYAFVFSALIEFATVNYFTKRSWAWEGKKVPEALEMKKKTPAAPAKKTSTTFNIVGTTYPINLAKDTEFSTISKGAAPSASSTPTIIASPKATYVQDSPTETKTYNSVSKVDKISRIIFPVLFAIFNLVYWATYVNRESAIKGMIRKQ

[5] = molecular target: T2, GABA-A receptor; alpha-1/beta-3/gamma-2 (Homo sapiens); assay: Efficacy against GABA-Aalpha1 receptor plus beta-3-gamma-2 expressed in mouse L(tk-) cells relative to chlorodiazepoxide by electrophysiology method; format: functional, cell-based
In short: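 Human GABA-A α1β3γ2 receptors stably expressed in mouse LTK fibroblasts. Electrophysiology measured maximum modulation of the GABA EC20 response, expressed relative to the maximal response of the full agonist chlordiazepoxide. Means of at least 5 determinations.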

[6] = Distribution coefficient, log D at pH 7.4; format: physicochemical; conditions: octanol/water
In short: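 Shake-flask partitioning between octanol and pH 7.4 aqueous buffer, shaken 20 min. logD7.4 is taken as the ratio of concentrations in octanol and in buffer.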

[7] = Dissociation constant, pKa of the compound; format: physicochemical
In short: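 pKa determined from changes in the UV chromophore during a pH titration.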

Row | Structure (SMILES) | Ki [1] [nM] | Efficacy [2] [%] | Efficacy [3] [%] | Ki [4] [nM] | Efficacy [5] [%] | logD [6] | pKa [7]
1 | CC(C)(O)c1ccn2c(-c3ccc(F)c(-c4ccccc4C#N)c3)cnc2c1 | 4.35 | 35 | 61 | 5.16 | – | – | –
2 | CC(C)(O)c1ccn2c(-c3ccc(F)c(-c4ccccc4C#N)c3)cnc2c1F | 0.2 | – | 104 | 0.32 | 34 | – | –
3 | CC(C)(O)c1ccn2c(-c3ccc(F)c(-c4ccccc4C#N)c3)cnc2n1 | 0.71 | – | 79 | 0.47 | 60 | – | –
4 | c1cnc2nccn2c1 | – | – | – | – | – | -0.2 | 4.9
5 | c1ccn2ccnc2c1 | – | – | – | – | – | 0.8 | 6.9
6 | Fc1cccn2ccnc12 | – | – | – | – | – | 0.9 | 4.9

The next lines start with the values.

Row | Ki [1] [nM] | Efficacy [2] [%] | Efficacy [3] [%] | Ki [4] [nM] | Efficacy [5] [%] | logD [6] | pKa [7] | Structure (SMILES)
7 | – | – | – | – | – | 0.1 | 5.4 | CC(C)(O)c1ccn2ccnc2n1
8 | – | – | – | – | – | 1.1 | 5.4 | CC(C)(O)c1ccn2ccnc2c1F
9 | – | – | – | – | – | 0.6 | 7.2 | CC(C)(O)c1ccn2ccnc2c1
